Results on two compounds are retold here after ChEMBL document CHEMBL4376862, “Synthesis and evaluation of novel chlorophyll a derivatives as potent photosensitizers for photodynamic therapy” (Eur J Med Chem, 2020).

Calls of active or inactive are those of the source. The rule behind the calls is not given here.

Data set [1] in a line: Therapeutic index, ratio of TC50 for human A549 cells under dark to IC50 for human A549 cells irradiated with 1 J/cm2 of 650 nanometer laser light. To be noted: read-out: TI. The data set is classed as toxicity, cell-based. The method in brief: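 A549 cells (F-12K, 10% FBS, 37 °C, 5% CO2) seeded 24 h, then exposed to 0–10 photosensitizer for 24 h. Dark arm: MTT 48 h later. Light arm: 650 nm laser, 1 J/cm2 (25 mW/cm2, 40 s), then MTT. A570 viability relative to control, triplicate. Ratio = dark TC50 / irradiated IC50.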

Data set [2] concerns A549. Kind of data set: Induction of ROS generation in human A549 cells assessed as increase in green fluorescence irradiated with 650 nanometer laser light preincubated for 4 hrs followed by DCFH-DA addition for 20 mins by fluorescent microscopic method relative to untreated control. The data set is classed as functional, cell-based. Summed up:
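A549 cells given photosensitizer for 4 h, irradiated with 650 nm laser at 2 J/cm2, then DCFH-DA for 20 min; green emission at 525 nm (488 nm excitation) viewed by fluorescence microscopy; controls without light and laser without drug.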

Data set [3] concerns A549. Kind of data set: Induction of apoptosis in human A549 cells assessed as viable cells in presence of 1J/cm2 light irradiation measured after 4 hrs by annexin V-FITC and propidium iodide staining based flow cytometric analysis (reference value: 99.88%). The data set is classed as functional. Summed up:
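After PDT at 1 J/cm2, A549 cells collected 4 h later, stained with annexin V-FITC and propidium iodide per kit instructions; flow cytometry with at least 10,000 events per sample.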
Background: Flow cytometry measures light scatter and fluorescence of single cells or particles in a stream.

Data set [4] concerns A549. As to the kind of experiment: Photodynamic antitumor activity against human A549 cells xenografted in BALB/c nude mouse assessed as increase in tumor tissue damage at 0.3 mg/kg, iv incubated for 24 hrs followed by laser light irradiation at 120 J/cm2 measured up to 14 days. The data set is classed as functional, organism-based. Summed up:
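Male BALB/c nude mice (5–6 weeks, 14–16 g) given 2×10^6 A549 cells s.c. in 0.2 mL PBS; at 6–7 mm tumors randomized into ten groups; drug via tail vein, 650 nm diode laser 120 J/cm2 at 180 mW/cm2 24 h later; caliper volume a×b²/2, followed 14 days.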
A general note: A xenograft is tissue or cells of one species grown in another, often human tumour cells in immunodeficient mice.

Data set [5] can be described thus: Drug uptake in BALB/c nude mouse xenografted with A549 cells assessed as drug level in lung at 0.3 mg/kg, iv measured at 12 hrs by fluorescence assay. The data set is classed as ADME, organism-based. To be noted: in vivo. Summed up:
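A549 tumor-bearing mice dosed via tail vein (1 mg/kg in methods; 0.3 mg/kg in text) at tumors ~150–170 mm3, n = 3; whole-body imaging 0–24 h; at 6 and 12 h mice killed, heart, liver, spleen, lung, kidney, brain, tumor imaged ex vivo, excitation 420 nm, emission 650 nm.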

Data set [6] deals with Mus musculus. Kind of data set: Phototoxicity in ICR mouse assessed as change in skin of the backs 0.45 mg/kg, iv in presence of 10 mW/cm2 light irradiation for 10 mins upto 7 days measured after 1 day of light irradiation by H and E staining based microscopic analysis. The settings on record: in vivo. The data set is classed as organism-based.

In the case of `CCC1=C(C)c2cc3[nH]c(cc4nc(c5c6[nH]c(cc1n2)c(C)c6C(=O)C5)[C@@H](CCC(=O)NCC(=O)CCC(=O)O)[C@@H]4C)c(C)c3C(C)OCCO` (some centres not stated), the selectivity ratio in data set [1] stood at 8.97. In addition, the result in data set [2] and in data set [4] was Active. For the same compound, the Activity was 2.64% in data set [3] and “Non-Toxic” in data set [6]. Moreover, in data set [5], the Drug uptake entry was “Not Active”.

With `CCCCOC(C)c1c(C)c2cc3nc(c4c5[nH]c(cc6nc(cc1[nH]2)C(C)=C6CC)c(C)c5C(=O)C4)[C@@H](CCC(=O)NCC(=O)CCC(=O)O)[C@@H]3C` (some centres not stated), the selectivity ratio in data set [1] worked out at 8.74. For the same compound, the result in data set [2] and in data set [4] was Active. Besides, the Activity in data set [3] is 3.13%; in data set [6] it was “Non-Toxic”. In addition, the Drug uptake result in data set [5] is reported as “Not Active”.
